Measured values from ChEMBL document CHEMBL4619797, “Antiglioma Activity of Aryl and Amido-Aryl Acetamidine Derivatives Targeting iNOS: Synthesis and Biological Evaluation” (ACS Med Chem Lett, 2020).
The source made the active and inactive calls. The calls are words filed in the database; no cut-off is given here.

Experiments:
[1] = test system: C6; assay: Antiproliferative activity against rat C6 cells assessed as inhibition of cell proliferation at 500 uM after 24 hrs by MTT assay relative to control; assay type: functional; details: C6, 24 h
Outline: (§1)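 C6 rat glioma cells exposed 24 h to increasing concentrations (0–1500 μM); metabolic activity by MTT, expressed as percent of untreated cultures (100%); means ± SD of three replicates.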

[2] = target: T1, Nitric oxide synthase, inducible (Homo sapiens, UniProt P35228); assay: Inhibition of recombinant N-terminal His-tagged human iNOS expressed in Escherichia coli at 1 uM using L-arginine as substrate preincubated for 15 mins followed by NADPH addition and measured after 20 mins by OPA/NAC reagent based HPLC-fluorimetric analysis relative to control
T1 sequence (P35228 whole entry): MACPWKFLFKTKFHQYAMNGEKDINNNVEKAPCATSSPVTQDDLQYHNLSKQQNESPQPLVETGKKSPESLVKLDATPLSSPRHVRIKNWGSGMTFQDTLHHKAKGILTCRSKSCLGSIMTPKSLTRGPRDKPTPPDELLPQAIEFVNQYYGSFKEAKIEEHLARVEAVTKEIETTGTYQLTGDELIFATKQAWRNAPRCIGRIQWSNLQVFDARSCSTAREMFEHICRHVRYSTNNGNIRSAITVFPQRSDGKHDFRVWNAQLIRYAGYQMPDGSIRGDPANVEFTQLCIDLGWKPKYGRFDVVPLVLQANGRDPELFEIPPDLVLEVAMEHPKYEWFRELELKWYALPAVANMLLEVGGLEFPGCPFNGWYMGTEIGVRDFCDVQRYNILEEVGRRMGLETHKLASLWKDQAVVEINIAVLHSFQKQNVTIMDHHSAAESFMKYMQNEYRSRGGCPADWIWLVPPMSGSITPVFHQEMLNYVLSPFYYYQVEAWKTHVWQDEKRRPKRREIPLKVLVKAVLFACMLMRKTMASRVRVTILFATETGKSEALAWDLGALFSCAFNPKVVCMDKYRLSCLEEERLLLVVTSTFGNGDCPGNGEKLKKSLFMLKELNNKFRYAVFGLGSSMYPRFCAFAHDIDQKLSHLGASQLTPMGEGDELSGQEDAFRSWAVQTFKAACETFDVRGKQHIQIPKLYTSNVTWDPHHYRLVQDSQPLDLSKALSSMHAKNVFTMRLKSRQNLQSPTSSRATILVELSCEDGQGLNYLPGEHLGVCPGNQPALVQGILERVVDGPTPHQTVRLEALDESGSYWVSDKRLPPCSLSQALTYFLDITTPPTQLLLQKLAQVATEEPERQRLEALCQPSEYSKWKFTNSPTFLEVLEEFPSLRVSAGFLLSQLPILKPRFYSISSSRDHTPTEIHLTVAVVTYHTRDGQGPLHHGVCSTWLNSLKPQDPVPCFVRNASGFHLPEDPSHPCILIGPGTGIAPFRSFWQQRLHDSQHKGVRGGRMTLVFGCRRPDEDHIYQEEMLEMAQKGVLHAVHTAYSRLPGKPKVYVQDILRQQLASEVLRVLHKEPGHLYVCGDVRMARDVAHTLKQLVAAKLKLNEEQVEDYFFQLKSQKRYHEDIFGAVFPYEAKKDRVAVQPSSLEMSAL
Outline: (§2)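 Primary screen: percent inhibition of iNOS and nNOS measured at 1 μM compound; mean ± SD of triplicate experiments.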

[3] = target: T2, Nitric oxide synthase 1 (Homo sapiens, UniProt P29475); assay: Inhibition of recombinant human nNOS expressed in Escherichia coli at 1 uM using L-arginine as substrate preincubated for 15 mins followed by NADPH addition and measured after 20 mins by OPA/NAC reagent based HPLC-fluorimetric analysis relative to control; outline: as §2
T2 sequence (P29475 whole entry): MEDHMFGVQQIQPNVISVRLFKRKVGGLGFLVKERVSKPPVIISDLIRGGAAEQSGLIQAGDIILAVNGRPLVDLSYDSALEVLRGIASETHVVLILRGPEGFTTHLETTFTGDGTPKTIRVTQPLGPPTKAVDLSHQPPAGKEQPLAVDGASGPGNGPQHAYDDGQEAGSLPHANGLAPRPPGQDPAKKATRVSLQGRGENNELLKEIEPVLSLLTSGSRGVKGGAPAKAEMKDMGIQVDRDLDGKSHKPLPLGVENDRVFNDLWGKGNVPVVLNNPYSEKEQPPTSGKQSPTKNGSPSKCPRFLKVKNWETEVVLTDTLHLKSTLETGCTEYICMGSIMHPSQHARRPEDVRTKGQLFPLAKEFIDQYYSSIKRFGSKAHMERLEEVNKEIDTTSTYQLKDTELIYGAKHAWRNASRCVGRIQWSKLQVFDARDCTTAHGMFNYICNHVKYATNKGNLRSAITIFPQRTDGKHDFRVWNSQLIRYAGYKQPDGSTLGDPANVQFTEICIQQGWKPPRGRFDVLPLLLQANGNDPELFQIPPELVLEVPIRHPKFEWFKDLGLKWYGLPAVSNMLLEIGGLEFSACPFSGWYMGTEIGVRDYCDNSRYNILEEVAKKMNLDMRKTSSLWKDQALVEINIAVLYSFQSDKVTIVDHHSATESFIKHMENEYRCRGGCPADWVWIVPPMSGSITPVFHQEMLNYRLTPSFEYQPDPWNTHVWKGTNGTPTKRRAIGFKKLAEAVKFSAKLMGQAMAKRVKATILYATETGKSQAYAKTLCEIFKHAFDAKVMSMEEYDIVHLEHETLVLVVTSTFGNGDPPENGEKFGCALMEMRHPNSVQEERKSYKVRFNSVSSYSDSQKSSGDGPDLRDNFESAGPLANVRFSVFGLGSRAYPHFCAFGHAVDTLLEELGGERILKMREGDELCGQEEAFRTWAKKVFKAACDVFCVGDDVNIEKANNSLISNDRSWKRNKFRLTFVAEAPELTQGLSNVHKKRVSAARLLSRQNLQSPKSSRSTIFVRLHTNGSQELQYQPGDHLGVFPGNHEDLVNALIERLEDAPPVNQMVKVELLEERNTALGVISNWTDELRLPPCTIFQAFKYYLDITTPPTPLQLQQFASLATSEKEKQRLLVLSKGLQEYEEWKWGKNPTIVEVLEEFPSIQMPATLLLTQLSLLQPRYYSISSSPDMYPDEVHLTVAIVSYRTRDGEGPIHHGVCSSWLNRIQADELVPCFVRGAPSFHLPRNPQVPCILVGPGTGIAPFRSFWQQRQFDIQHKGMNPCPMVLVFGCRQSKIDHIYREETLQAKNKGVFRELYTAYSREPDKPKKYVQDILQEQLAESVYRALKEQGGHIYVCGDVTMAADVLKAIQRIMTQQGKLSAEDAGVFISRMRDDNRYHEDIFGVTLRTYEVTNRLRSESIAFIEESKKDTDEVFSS

[4] = target: T3, Nitric oxide synthase 3 (Homo sapiens) (UniProt P29474); assay: Inhibition of human eNOS at 10 uM using L-arginine as substrate preincubated for 15 mins followed by NADPH addition and measured after 20 mins by OPA/NAC reagent based HPLC-fluorimetric analysis relative to control
T3 sequence (whole entry): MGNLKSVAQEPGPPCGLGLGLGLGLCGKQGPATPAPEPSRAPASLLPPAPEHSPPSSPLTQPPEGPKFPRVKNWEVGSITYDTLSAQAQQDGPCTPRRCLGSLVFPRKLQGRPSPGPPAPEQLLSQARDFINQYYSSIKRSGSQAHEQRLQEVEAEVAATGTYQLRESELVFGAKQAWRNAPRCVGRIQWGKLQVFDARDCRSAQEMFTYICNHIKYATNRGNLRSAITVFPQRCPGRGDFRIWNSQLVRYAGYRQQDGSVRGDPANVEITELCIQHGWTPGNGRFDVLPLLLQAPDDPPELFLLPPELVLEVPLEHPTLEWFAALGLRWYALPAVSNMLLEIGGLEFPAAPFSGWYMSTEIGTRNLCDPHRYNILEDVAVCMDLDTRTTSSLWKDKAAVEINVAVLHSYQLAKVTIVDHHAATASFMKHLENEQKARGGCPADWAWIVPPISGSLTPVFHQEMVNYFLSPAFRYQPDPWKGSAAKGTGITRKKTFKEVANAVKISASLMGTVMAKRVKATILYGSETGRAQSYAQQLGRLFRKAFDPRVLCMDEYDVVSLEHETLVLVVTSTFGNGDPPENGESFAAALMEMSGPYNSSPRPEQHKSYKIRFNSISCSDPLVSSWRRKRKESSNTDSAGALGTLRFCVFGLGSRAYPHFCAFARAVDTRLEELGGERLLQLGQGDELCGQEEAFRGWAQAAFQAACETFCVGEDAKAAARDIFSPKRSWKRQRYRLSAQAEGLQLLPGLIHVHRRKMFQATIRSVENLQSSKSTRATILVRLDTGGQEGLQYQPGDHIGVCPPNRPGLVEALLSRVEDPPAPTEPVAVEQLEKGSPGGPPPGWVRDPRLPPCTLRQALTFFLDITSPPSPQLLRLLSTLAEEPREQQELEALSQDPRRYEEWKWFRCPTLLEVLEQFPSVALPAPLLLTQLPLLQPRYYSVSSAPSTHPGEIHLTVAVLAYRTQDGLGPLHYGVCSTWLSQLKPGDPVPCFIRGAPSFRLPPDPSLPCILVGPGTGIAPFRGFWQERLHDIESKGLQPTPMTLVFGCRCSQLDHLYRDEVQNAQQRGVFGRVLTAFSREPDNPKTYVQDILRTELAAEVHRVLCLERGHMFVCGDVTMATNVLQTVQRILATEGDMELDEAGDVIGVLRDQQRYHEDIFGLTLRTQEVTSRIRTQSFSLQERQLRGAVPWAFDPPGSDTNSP
Outline: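 eNOS percent inhibition screened at 10 μM compound; mean ± SD of triplicate experiments.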

[5] = target: T1, Nitric oxide synthase, inducible; assay: Inhibition of recombinant N-terminal His-tagged human iNOS expressed in Escherichia coli using L-arginine as substrate preincubated for 15 mins followed by NADPH addition and measured after 20 mins by OPA/NAC reagent based HPLC-fluorimetric analysis
Outline: (§3)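 IC50 against human iNOS, nNOS and eNOS from experiments in triplicate at seven different concentrations; mean ± SD reported.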

[6] = test system: C6; assay: Antiproliferative activity against rat C6 cells assessed as inhibition of cell proliferation at 500 uM after 24 hrs by MTT assay; assay type: functional, cell-based; outline: as §1
[7] = target: T2, Nitric oxide synthase 1; assay: Inhibition of recombinant human nNOS expressed in Escherichia coli using L-arginine as substrate preincubated for 15 mins followed by NADPH addition and measured after 20 mins by OPA/NAC reagent based HPLC-fluorimetric analysis; outline: as §3
[8] = target: T4, Nitric oxide synthase 3 (Homo sapiens, UniProt P29474); assay: Inhibition of human eNOS using L-argininge as substrate preincubated for 15 mins followed by NADPH addition and measured after 20 mins by OPA/NAC reagent based HPLC analysis; outline: as §3
T4 sequence (P29474 whole entry): T3 sequence (whole entry)

[9] = target: Nitric oxide sythases; iNOS & nNOS (Homo sapiens) (UniProt P29475+P35228); assay: Selectivity index, ratio of IC50 for recombinant human nNOS expressed in Escherichia coli to IC50 for recombinant N-terminal His-tagged human iNOS expressed in Escherichia coli
Sequence of Nitric oxide sythases; iNOS & nNOS (Homo sapiens) (P29475 whole entry, looked up): as the sequence (P29475 whole entry) above
Sequence of Nitric oxide sythases; iNOS & nNOS (Homo sapiens) (P35228 whole entry, looked up): as the sequence (P35228 whole entry) above
Outline: (§4)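 Ratio of IC50 values for human eNOS or nNOS to that for human iNOS, each IC50 from triplicate runs at seven concentrations.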

[10] = species on record: Homo sapiens; assay: Selectivity index, ratio of IC50 for recombinant human eNOS to IC50 for recombinant N-terminal His-tagged human iNOS expressed in Escherichia coli; outline: as §4
[11] = Cytotoxicity against rat CTX/TNA2 cells assessed as reduction in cell metabolic activity at 1500 uM after 24 hrs by MTT assay; assay type: ADME, cell-based
Outline: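 Rat astrocytes (CTX) exposed 24 h to increasing concentrations up to 1500 μM; metabolic activity by MTT, expressed as percent of untreated (0 μM) cultures set at 100%; means ± SD of three replicates.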

[12] = test system: C6; assay: Antiproliferative activity against rat C6 cells assessed as reduction in cell metabolic activity after 24 hrs by MTT assay; assay type: functional, cell-based; outline: as §1
[13] = test system: C6; assay: Antiproliferative activity against rat C6 cells assessed as cell metabolic activity at 50 uM after 24 hrs by MTT assay relative to control; assay type: functional; outline: as §1
[14] = test system: C6; assay: Antiproliferative activity against rat C6 cells assessed as cell metabolic activity at 750 uM after 24 hrs by MTT assay relative to control; assay type: functional; outline: as §1
[15] = test system: C6; assay: Antiproliferative activity against rat C6 cells assessed as cell metabolic activity at 1000 uM after 24 hrs by MTT assay relative to control; assay type: functional; outline: as §1
[16] = test system: C6; assay: Antiproliferative activity against rat C6 cells assessed as cell metabolic activity at 1500 uM after 24 hrs by MTT assay relative to control; assay type: functional; outline: as §1
[17] = test system: C6; assay: Antiproliferative activity against rat C6 cells assessed as increase in LDH release after 24 hrs by CytoTox 96 Non-Radioactive assay; assay type: functional, cell-based
[18] = test system: C6; assay: Antiproliferative activity against rat C6 cells assessed as LDH release at 250 uM after 24 hrs by CytoTox 96 Non-Radioactive assay (reference value: 13.49%); assay type: functional
[19] = test system: C6; assay: Antiproliferative activity against rat C6 cells assessed as LDH release at 500 to 1000 uM after 24 hrs by CytoTox 96 Non-Radioactive assay (reference value: 13.49%); assay type: functional

inhibition [2] [%] | inhibition [3] [%] | inhibition [4] [%] | Structure (SMILES) | also measured
– | – | – | Cn1nnc2c(C(N)=O)ncn2c1=O [TEMOZOLOMIDE] | inhibition at 500 µM [1]: 12%
100 | 13 | 4 | CC(=N)Nc1nc(-c2ccc(Cl)cc2)cs1 | –
100 | 0 | 0 | CC(=N)NCc1ccc(C(=O)Nc2nccs2)cc1 | –
– | – | – | CC(=N)NCc1cccc(CNC(=O)CCC(=O)O)c1 | IC50 [5]: 428 nM
– | – | – | CC(=N)NCc1cccc(CNC(=O)C2CCCN2)c1 (stereo not drawn) | Activity [6]: inactive
84 | 96 | 0 | CC(=N)Nc1ccc(C(=O)Nc2nccs2)cc1 | –
– | – | – | CC(=N)NCc1cccc(CN)c1 | Activity [6]: inactive
100 | 0 | 0 | Br.CC(=N)Nc1ccc(C(=O)Nc2ccc(F)cc2)cc1 | IC50 [5]: 11 nM; IC50 [7]: 6200 nM; IC50 [8]: > 10000 nM; Ratio IC50 [9]: 563; Ratio IC50 [10]: > 900; Activity [11]: Toxic; Activity [12]: Dose-dependent effect; Activity [13]: 86.45%; Activity [14]: 64.86%; Activity [15]: 65.22%; Activity [16]: 64.42%; inhibition at 500 µM [1]: 31%; Activity [17]: Dose-dependent effect; Activity [18]: 22.48%; Activity [19]: 27%
100 | 2 | 14 | CC(=N)Nc1nc(-c2ccccc2)cs1 | –
81 | 47 | 3 | CC(=N)Nc1ccc(S(=O)(=O)Nc2nccs2)cc1 | –
87 | 97 | 0 | CC(=N)NCc1ccc(C(=O)Nc2ccc(F)cc2)cc1 | –
– | – | – | CC(N)C(=O)Cc1cn[nH]c1 (stereo not drawn) | IC50 [5]: 681 nM
70 | 0 | 4 | CC(=N)NCc1ccc(C(=O)O)cc1 | –
93 | 0 | 5 | CC(=N)NCc1ccc(F)cc1 | –
86 | 14 | 62 | CC(=N)Nc1ccc(C(=O)O)cc1 | –
85 | 10 | 0 | CC(=N)Nc1ccc(F)cc1 | –
